Where a SMILES comes first, the peptide text is derived from it. The star is where a group is joined. Cbz = O=C(OCc1ccccc1)*

Test [1] has as its system HeLa. The test can be described thus: Cell cycle arrest in human HeLa cells assessed as accumulation at G1 phase at 1 uM after 24 hrs by flow cytometry (reference value: 56.4 +/- 0.39%). It is filed as functional.
Test [2] has as its system HeLa. The test can be described thus: Growth inhibition of human HeLa cells after 72 hrs by MTT assay. The test is classed as functional, cell-based. In short, it runs like this: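 HeLa cells incubated for 72 h with a range of compound concentrations; viability read by MTT assay and used to derive IC50.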
The subject of test [3] is HeLa. The test can be described thus: Induction of apoptosis in human HeLa cells at 10 uM incubated for 12 hrs using annexin V-FITC and propidiun iodide staining based flow cytometry (reference value: 2.6 +/- 0.14%). The test is classed as functional. Summed up: (§1)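 HeLa cells treated for 12 h, then stained with annexin V-FITC and propidium iodide; apoptosis measured by flow cytometry. Values are mean ± sd of triplicate samples.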

The subject of test [4] is HeLa. The test can be described thus: Cell cycle arrest in human HeLa cells assessed as accumulation at G2/M phase at 10 uM after 24 hrs by flow cytometry (reference value: 13.7 +/- 0.87%). The test is classed as functional.
Test [5] concerns HeLa. The test can be described thus: Cell cycle arrest in human HeLa cells assessed as accumulation at G1 phase at 10 uM after 24 hrs by flow cytometry (reference value: 56.4 +/- 0.39%). It is filed as functional.
Test [6] has as its system HeLa. The test can be described thus: Induction of apoptosis in human HeLa cells at 1 uM incubated for 12 hrs using annexin V-FITC and propidiun iodide staining based flow cytometry (reference value: 2.6 +/- 0.14%). It is filed as functional. In short, it runs like this:
as §1

Test [7] relates to HeLa. The test can be described thus: Cell cycle arrest in human HeLa cells assessed as accumulation at S phase at 10 uM after 24 hrs by flow cytometry (reference value: 30 +/- 0.46%). It is filed as functional.
Test [8] in a line: Inhibition of trypsin-like activity of human erythrocyte 20S proteasome using Boc-LLR-AMC substrate incubated at 37 degC for 1 hr by fluorometric assay. Particulars: in the assay text read “Boc-LRR-AMC” for “Boc-LLR-AMC”. In short, it runs like this: (§2)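 Compound combined with 75 µM fluorogenic substrate in 20 mM Tris pH 8.0, 0.5 mM EDTA, 0.035% SDS. Reaction started with 50 ng of purified human erythrocyte 20S proteasome and run 1 h at 37 °C. Stopped with 20 mM Tris pH 8.9, 0.5% SDS; released AMC read at 365 nm excitation / 460 nm emission.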

A short description of test [9]: Inhibition of caspase-like activity of human erythrocyte 20S proteasome using Z-LLE-AMC substrate incubated at 37 degC for 1 hr by fluorometric assay. In short, it runs like this:
as §2

Test [10] concerns HeLa. The test can be described thus: Cell cycle arrest in human HeLa cells assessed as accumulation at S phase at 1 uM after 24 hrs by flow cytometry (reference value: 30 +/- 0.46%). The test is classed as functional.
In test [11] the test system is HeLa. The test can be described thus: Cell cycle arrest in human HeLa cells assessed as accumulation at G2/M phase at 1 uM after 24 hrs by flow cytometry (reference value: 13.7 +/- 0.87%). It is filed as functional.
A short description of test [12]: Inhibition of chymotrypsin-like activity of human erythrocyte 20S proteasome using Suc-LLVY-AMC substrate incubated at 37 degC for 1 hr by fluorometric assay. In short, it runs like this:
as §2

A short description of test [13]: Antiproliferative activity against human HeLaS3 cells after 72 hrs. The test is classed as functional, cell-based. Particulars: HeLa S3, 72 h. In short, it runs like this:
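HeLa cells were exposed to a range of compound concentrations for 72 h, and viability was then read by MTT assay. IC50 values are growth inhibition, reported as mean ± sd of triplicate samples.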

In test [14] the test system is HeLa. The test can be described thus: Induction of apoptosis in human HeLa cells at 0.1 uM incubated for 12 hrs using annexin V-FITC and propidiun iodide staining based flow cytometry (reference value: 2.6 +/- 0.14%). The test is classed as functional. In short, it runs like this: as §1
The test system of test [15] is HeLa. The test can be described thus: Cell cycle arrest in human HeLa cells assessed as accumulation at G1 phase at 0.1 uM after 24 hrs by flow cytometry (reference value: 56.4 +/- 0.39%). The test is classed as functional.
Test [16] deals with HeLa. The test can be described thus: Cell cycle arrest in human HeLa cells assessed as accumulation at S phase at 0.1 uM after 24 hrs by flow cytometry (reference value: 30 +/- 0.46%). The test is classed as functional.
In test [17] the test system is HeLa. The test can be described thus: Cell cycle arrest in human HeLa cells assessed as accumulation at G2/M phase at 0.1 uM after 24 hrs by flow cytometry (reference value: 13.7 +/- 0.87%). The test is classed as functional.

Regarding `CC(C)C[C@H](NC(=O)CC[C@H](NC(=O)CNC(=O)OC(C)(C)C)C(=O)NCc1ccc2ccccc2c1)B(O)O`, the Activity is reported as 57.7% with HeLa [1]; 15.2% with HeLa [3]; 62.6% in the test on HeLa [4]; 23% with HeLa [5]; 12.9% in the test with HeLa [6]; 14.4% in the test with HeLa [7]. The Activity turned out to be 16.4% in the test on HeLa [10] and 26% in the test with HeLa [11]. For the same compound, the half-maximal inhibitory concentration (IC50) in the test on HeLa [2] was 0.35 µM; in [8], > 10 µM; in test [9], 8.54 µM; in test [12], 0.28 µM.

Turning to `CC(C)C[C@H](NC(=O)CC[C@H](NC(=O)[C@H](C)NC(=O)OC(C)(C)C)C(=O)NCc1ccc2ccccc2c1)B(O)O`, the IC50 with HeLa [2] was 2.35 µM; in [8], > 10 µM; in test [9], 9.84 µM; in test [12], 0.84 µM.

Regarding `CC(C)C[C@H](NC(=O)CC[C@H](NC(=O)[C@H](CC(C)C)NC(=O)OC(C)(C)C)C(=O)NCc1ccc2ccccc2c1)B(O)O`, the IC50 in the test with HeLa [2] is 0.79 µM; in test [8], > 10 µM; in test [9], > 10 µM; in test [12], 1.5 µM.

Regarding `CC(C)C[C@H](NC(=O)CC[C@H](NC(=O)[C@H](Cc1ccccc1)NC(=O)OC(C)(C)C)C(=O)NCc1ccc2ccccc2c1)B(O)O`, the IC50 was 0.66 µM in the test with HeLa [2], > 10 µM in test [8], > 10 µM in [9] and 1.47 µM in test [12].

In the case of `CC(C)C[C@H](NC(=O)CC[C@H](NC(=O)CNC(=O)OC(C)(C)C)C(=O)NCc1ccccc1)B(O)O`, the Activity in the test on HeLa [1] worked out at 56.2%; in the test with HeLa [3], 11.7%; in the test with HeLa [4] it was 26%; in the test with HeLa [5] it was 43.2%; with HeLa [6], 7.6%; with HeLa [7] it was 30.7%. Also, the values for the Activity in the test on HeLa [10] and in the test with HeLa [11] were 30.7% and 13.1%, respectively. Moreover, the IC50 with HeLa [2] was 5.11 µM; in test [8] it was > 10 µM; in [9] it was > 10 µM; in [12], 0.54 µM.

Take `CC(C)C[C@H](NC(=O)CCC[C@H](NC(=O)CNC(=O)OC(C)(C)C)C(=O)NCc1ccc2ccccc2c1)B(O)O`: the IC50 with HeLa [2] was > 10 µM; in test [8] it was > 10 µM; in [9], > 10 µM; in test [12], 2.74 µM.

Turning to `CC(C)C[C@H](NC(=O)CCC[C@H](NC(=O)[C@H](C)NC(=O)OC(C)(C)C)C(=O)NCc1ccc2ccccc2c1)B(O)O`, the IC50 in the test with HeLa [2] was > 10 µM; in test [8], > 10 µM; in test [9], > 10 µM; in [12], 4.28 µM.

In the case of `CC(C)C[C@H](NC(=O)C[C@H](NC(=O)OC(C)(C)C)C(=O)NCc1ccc2ccccc2c1)B(O)O`, the IC50 with HeLa [2] is > 10 µM; in test [8], > 10 µM; in test [9] it was > 10 µM; in test [12], 4.51 µM.

With `CC(C)C[C@H](NC(=O)CC[C@H](NC(=O)OC(C)(C)C)C(=O)NCc1ccc2ccccc2c1)B(O)O`, the IC50 (in the test with HeLa [2]; in test [8]; in test [9]; in test [12]) was > 10 µM in each case.

For the compound `CC(C)C[C@H](NC(=O)CCC[C@H](NC(=O)OC(C)(C)C)C(=O)NCc1ccc2ccccc2c1)B(O)O`, the IC50 with HeLa [2] is > 10 µM; in test [8] it was > 10 µM; in test [9], > 10 µM; in [12], 4.12 µM.

As for `CC[C@H](C)[C@@H]1C(=O)O[C@H]1C(=O)N[C@H]1C[C@H]1C[C@H](NC(=O)[C@H](C)N)C(=O)O` [BELACTOSIN A], in [13], it took 51 µM to reach half-maximal inhibition (IC50).

In the case of `CC[C@H](C)[C@@H]1C(=O)O[C@H]1C(=O)NCCC[C@H](NC(=O)[C@H](C)N)C(=O)O` [BELACTOSIN C], it took 200 µM to reach half-maximal inhibition in test [13] (IC50).

Regarding `CC(C)C[C@H](NC(=O)[C@H](Cc1ccccc1)NC(=O)c1cnccn1)B(O)O` [BORTEZOMIB], the 50% inhibitory concentration (IC50) was 0.02 µM in the test with HeLa [2], > 10 µM in test [8], 0.68 µM in [9] and 0.02 µM in test [12]. Besides, the Activity with HeLa [14] came to 14.5%; with HeLa [15] it was 14.6%; with HeLa [16], 15.9%; in the test on HeLa [17] it was 69.6%.

For `CC(C)C[C@@H](C=O)NC(=O)[C@H](CC(C)C)NC(=O)[C@H](CC(C)C)NC(=O)OCc1ccccc1` [MG-132] (Cbz-Leu-Leu-Leu-aldehyde), the IC50 in test [8] is > 10 µM; in test [9] it was 7.23 µM; in test [12], 0.07 µM.

The values are drawn from ChEMBL document CHEMBL1781998, “Synthesis and biological evaluation of boron peptide analogues of Belactosin C as proteasome inhibitors” (Bioorg Med Chem Lett, 2009).
